Measured values taken from ChEMBL document CHEMBL1770061, “Synthesis and antiproliferative activity of new cytotoxic azanaphthoquinone pyrrolo-annelated derivatives: Part II” (Bioorg Med Chem Lett, 2011).
In brackets after ≈: the same amount, converted by molar mass.

Legend:
NCI-H460 [1] = assay: Antiproliferative activity against human NCI-H460 cells assessed as growth inhibition at 3.16 ug/ml after 48 hrs by XTT assay; assay type: functional; settings: NCI-H460, 48 h
Method in brief: (§1)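 This is the same 48 h XTT assay: 10-point half-log series, 0.3% final DMSO, 3 h XTT/PMS, A490, with untreated cells as 0% and blanks as 100% inhibition. Inhibition at the highest tested concentration was scored as none (<30%) or moderate (≥30%).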

SF-268 [2] = assay: Antiproliferative activity against human SF268 cells assessed as growth inhibition at 3.16 ug/ml after 48 hrs by XTT assay; assay type: functional; settings: SF-268, 48 h; method in brief: as §1
[3] = Antiproliferative activity against human KB/HeLa cells assessed as growth inhibition at 3.16 ug/ml after 48 hrs by XTT assay; assay type: functional; method in brief: as §1
[4] = Antiproliferative activity against human RKOp27 cells assessed as growth inhibition at 3.16 ug/ml after 48 hrs by XTT assay; assay type: functional; settings: RKOp27, 48 h; method in brief: as §1
[5] = Antiproliferative activity against human RKOp27IND cells assessed as growth inhibition at 3.16 ug/ml after 48 hrs by XTT assay; assay type: functional; method in brief: as §1
SK-OV-3 [6] = assay: Antiproliferative activity against human SKOV3 cells assessed as growth inhibition at 3.16 ug/ml after 48 hrs by XTT assay; assay type: functional; settings: SK-OV-3, 48 h; method in brief: as §1
SK-OV-3 [7] = assay: Antiproliferative activity against human SKOV3 cells after 48 hrs by XTT assay; assay type: functional, cell-based; settings: SK-OV-3, 48 h
Method in brief: (§2)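 Compounds dissolved in DMSO were added as a 10-point half-log dilution series, with final DMSO adjusted to 0.3%. Cells were incubated 45 h at 37 °C/5% CO2, then XTT (1 mg/ml) plus PMS was added for 3 h more (48 h total). Absorbance was read at 490 nm. Untreated cells were set as 0% inhibition and cell-free blanks as 100%. EC50 was fitted by nonlinear regression from ≥2 independent assays and reported as mean ± SD.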

SF-268 [8] = assay: Antiproliferative activity against human SF268 cells after 48 hrs by XTT assay; assay type: functional, cell-based; settings: SF-268, 48 h
Method in brief: (§3)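 Compounds were added from DMSO stocks as a 10-point half-log dilution series, with final DMSO adjusted to 0.3%. Cells were incubated for 45 h at 37 °C/5% CO2, then with 1 mg/ml XTT plus PMS for a further 3 h. Absorbance at 490 nm was read after 48 h total. Untreated cells were set as 0% and cell-free blanks as 100% inhibition. EC50 came from nonlinear regression of at least two independent assays.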

[9] = Antiproliferative activity against human KB/HeLa cells after 48 hrs by XTT assay; assay type: functional, cell-based; method in brief: as §3
NCI-H460 [10] = assay: Antiproliferative activity against human NCI-H460 cells after 48 hrs by XTT assay; assay type: functional, cell-based; settings: NCI-H460, 48 h; method in brief: as §3
[11] = Antiproliferative activity against human RKOp27IND cells after 48 hrs by XTT assay; assay type: functional, cell-based; method in brief: as §2
[12] = Antiproliferative activity against human RKOp27 cells after 48 hrs by XTT assay; assay type: functional, cell-based; settings: RKOp27, 48 h; method in brief: as §3
[13] = Chemical stability of the compound in KH2PO4/Na2HPO4 buffer at pH 5.5 after 6 hrs by NMR spectroscopy; assay type: physicochemical; settings: pH 5.5, 6 h
Method in brief: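 Compounds were exposed at 37 °C to a KH2PO4/Na2HPO4 buffer at pH 5.5, prepared according to the European Pharmacopoeia.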

SMILES	inhibition at 3.16 µg/mL (NCI-H460 [1]) [%]	inhibition at 3.16 µg/mL (SF-268 [2]) [%]	inhibition at 3.16 µg/mL [3] [%]	inhibition at 3.16 µg/mL [4] [%]	inhibition at 3.16 µg/mL [5] [%]	inhibition at 3.16 µg/mL (SK-OV-3 [6]) [%]	EC50 (SK-OV-3 [7]) [µg/mL]	EC50 (SF-268 [8]) [µg/mL]	EC50 [9] [µg/mL]	EC50 (NCI-H460 [10]) [µg/mL]	EC50 [11] [µg/mL]	EC50 [12] [µg/mL]	Stability [13]
CN(C)CCc1cn(CCCCO)c2c1C(=O)c1ccncc1C2=O	< 30	< 30	< 30	< 30	< 30	< 30							
CN(C)CCc1c[nH]c2c1C(=O)c1ccncc1C2=O	< 30	< 30	< 30	< 30	< 30	< 30							
CN(C)CCc1cn(CCN2CC2)c2c1C(=O)c1ccncc1C2=O							2.74 (≈ 8.09 µM)	2.41 (≈ 7.12 µM)	0.972 (≈ 2.87 µM)	> 3.16	2.36 (≈ 6.99 µM)	0.784 (≈ 2.32 µM)	
O=C1c2ccncc2C(=O)c2c1ccn2CCCCCCCN1CC1							> 3.16	> 3.16	> 3.16	> 3.16	> 3.16	1.19 (≈ 3.54 µM)	
CN(C)CCc1cn(CCCCCCCN2CC2)c2c1C(=O)c1ccncc1C2=O		< 30			< 30		> 3.16		> 3.16	> 3.16		> 3.16	
O=C1c2ccncc2C(=O)c2c1ccn2CCN1CC1						< 30		> 3.16	> 3.16	> 3.16	> 3.16	> 3.16	
O=C1c2ccncc2C(=O)c2c1ccn2CC(O)CN1CC1 (stereo not given)							> 3.16	> 3.16	0.747 (≈ 2.51 µM)	2.21 (≈ 7.44 µM)	> 3.16	0.899 (≈ 3.02 µM)	
O=C1c2ccncc2C(=O)c2c1ccn2CCCC1CO1 (stereo not given)		≥ 30			< 30	< 30			> 3.16	> 3.16		> 3.16	Stable
CS(=O)(=O)OCCCCn1ccc2c1C(=O)c1cnccc1C2=O					< 30	< 30		> 3.16	> 3.16	> 3.16		> 3.16	
CN(C)CCc1cn(CCN(C)C)c2c1C(=O)c1ccncc1C2=O	< 30	< 30	< 30	< 30	< 30	< 30							
CN(C)CCc1cn(CCCCOS(C)(=O)=O)c2c1C(=O)c1ccncc1C2=O													Unstable
CN(C)CCc1cn(CCCCCCCOS(C)(=O)=O)c2c1C(=O)c1ccncc1C2=O													Unstable
CN(C)CCc1cn(CCCCCCCO)c2c1C(=O)c1ccncc1C2=O	< 30	< 30	< 30	< 30	< 30	< 30							
CN(C)CCCc1cn(CCCN(C)C)c2c1C(=O)c1ccncc1C2=O		< 30	< 30		< 30	< 30				> 3.16		> 3.16	
